# Source: PubChem BioAssay
# Rows were chosen to be rich in hits. Some 1.5% of all compounds tested hit in one or more screens of this group.
# NRP1-CendR mod: modulators of CendR peptide binding to NRP-1, primary screen, biochemical, fluorescence polarization, uHTS | Neuropilin-1 (Homo sapiens), O14786 | FAM-RPARPAR peptide binding to NRP-1 | inhibition, % at 25 µM | 360,000 tested, 0.85% active;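 active means inhibition or corrected inhibition above about 18%, plus a signal ratio from 0.5 to 1.5, limit read from the data, passing the limit was not always enough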
# Target sequence (O14786 whole entry, looked up): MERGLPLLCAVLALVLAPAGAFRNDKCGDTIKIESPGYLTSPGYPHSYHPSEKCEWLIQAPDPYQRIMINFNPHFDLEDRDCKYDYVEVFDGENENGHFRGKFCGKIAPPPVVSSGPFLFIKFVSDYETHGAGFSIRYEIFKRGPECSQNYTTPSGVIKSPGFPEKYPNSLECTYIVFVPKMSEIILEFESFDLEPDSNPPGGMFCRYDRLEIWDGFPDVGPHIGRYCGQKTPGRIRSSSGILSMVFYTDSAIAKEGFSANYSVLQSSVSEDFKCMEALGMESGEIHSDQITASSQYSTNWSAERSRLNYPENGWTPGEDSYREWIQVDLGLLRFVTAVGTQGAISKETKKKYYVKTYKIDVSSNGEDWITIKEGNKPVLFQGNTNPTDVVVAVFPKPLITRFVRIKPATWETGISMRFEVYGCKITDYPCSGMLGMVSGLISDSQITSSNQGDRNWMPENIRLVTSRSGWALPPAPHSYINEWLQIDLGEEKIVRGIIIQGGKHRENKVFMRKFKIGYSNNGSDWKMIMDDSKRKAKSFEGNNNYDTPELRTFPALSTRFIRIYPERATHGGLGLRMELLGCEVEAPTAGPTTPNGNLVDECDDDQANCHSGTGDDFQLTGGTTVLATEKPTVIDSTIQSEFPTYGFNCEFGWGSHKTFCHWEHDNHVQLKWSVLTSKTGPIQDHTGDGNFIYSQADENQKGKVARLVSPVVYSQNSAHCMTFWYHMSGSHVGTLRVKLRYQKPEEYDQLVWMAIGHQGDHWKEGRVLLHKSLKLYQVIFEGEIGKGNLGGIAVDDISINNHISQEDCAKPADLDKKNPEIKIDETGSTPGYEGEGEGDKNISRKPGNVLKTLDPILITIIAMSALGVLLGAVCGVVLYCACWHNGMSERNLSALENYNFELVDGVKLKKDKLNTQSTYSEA
# CTSL1 counter: Fasciola hepatica cathepsin L1 inhibitors, primary screen, counter-screen for PFM18AAP inhibitor project, biochemical, QFRET, fluorogenic peptide substrate | recombinant F. hepatica cathepsin L1, Z-Leu-Arg-MCA fluorescence | inhibition, % at 5.96 µM | 300,000 tested, 0.49% active | AID 1906, 2009;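 active means inhibition above the mean of all tested compounds plus 3 SD, set per screening campaign, cut at about 17% in these data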;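 further: 0% = plate median of test compound wells and 100% = 1 µM Z-Phe-Ala-diazomethylketone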
# UCH37 inh: inhibitors of human UCH37 deubiquitinase, primary screen, biochemical, Ub-AMC cleavage, fluorescence; inhibition, % (test concentration not listed); purified proteasome/UCH37; AID 588478, 2011; 330,000 tested, 0.33% active;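 active means mean inhibition over replicate wells above about 20%, limit read from the data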;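 further: 0% = compound-free wells with enzyme and 100% = wells lacking proteasome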
#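 assay system = human UCH37 enzyme supplied as purified proteasome complex | amount = proteasome at 0.15 nM in the dispensed enzyme solution | schedule = 30 min compound-proteasome preincubation then 25 min substrate reaction, room temperature | measured by = fluorescence, ex 355 nm, em 460 nm | benchmarks = no-proteasome wells (full inhibition) and compound-free wells (no inhibition)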
# DAGLB inh: DAGLB lipase inhibitors, primary screen, biochemical, fluorescence, HTS | inhibition, % at 5.17 µM | 340,000 tested, 0.059% active | AID 504411, 2011 | HEK293T DAGLB membrane lysate, EnzChek fluorogenic substrate; in the data active means inhibition above about 34%;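 further: 0% = enzyme with vehicle and 100% = wells lacking enzyme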
# MT1-MMP act inh: blockers of MT1-MMP proenzyme processing, primary screen, HT1080 RFP-PRO-GFP cells, GFP/RFP fluorescence; AID 651647, 2012; Matrix metalloproteinase-14 (Homo sapiens), P50281; 360,000 tested, 0.061% active; GFP/RFP ratio fluorescence, overnight; percent of plate control window, DMSO zero; GFP/RFP ratio change, % at 20 µM;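 active means GFP/RFP ratio change of at least 30% with cell ATP level not reduced by more than half and red fluorescence within 50% of control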
#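 system = RFP-PRO-GFP reporter HT1080 cells | dosing = 20 µM single dose, 1% DMSO | timing = overnight cell settling, then overnight compound exposure, 37 °C, 5% CO2 | read-out basis = GFP/RFP fluorescence ratio | controls = DMSO and RFP-L50D-GFP cell wells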
# * = called active by the depositor; i = inactive; . = no result given.
SMILES,NRP1-CendR mod,CTSL1 counter,UCH37 inh,DAGLB inh,MT1-MMP act inh
COc1ccc(OC)c2c1CCC2=O,30*,0,-42,1,-9
NNC(=O)c1ccc(N2CCCCCC2)c([N+](=O)[O-])c1,31*,5,7,0,6
Cc1ccc(COc2ccc(C=NO)cc2)cc1,.,.,1,.,.
CC1=NNC(=O)C1CC(=O)NN=C/C=C/c1ccccc1 (stereo not drawn),.,.,6,.,.
O=C(O)COc1cnc2ccccc2n1,-19,-3,-38,0,-9
O=C(NCc1ccncc1)C(=NO)c1ccccc1,.,.,0,.,.
CN(C)C=NC(=S)Nc1ccc(Br)cc1F,.,.,2,.,.
S=C(NCCNCc1ccccc1)NC1CCCCC1,.,19*,.,.,.
CCOC(=O)C1=C(C)N=c2sc(=Cc3ccc(OC(C)=O)cc3)c(=O)n2C1/C=C/c1ccccc1 (stereo not drawn),.,.,4,.,.
CC(CCC(=O)NN)C1CCC2C3CCC4CC(O)CCC4(C)C3CCC12C (stereo not drawn),6,.,.,0,-1
Cc1ccnc(NC(=O)COc2ccc3oc4c(c3c2)CCCC4)c1,44*,-3,0,-4,2
O=C(Nc1ccc(Cl)c(C(F)(F)F)c1)[C@@H]1CC=C[C@@H]2CCN(C3CCCCC3)C(=O)[C@@H]21,13,-1,-2,2,-3
COc1c2c(c3c(c1OC)c(=O)c1ccccc1n3C)OCO2,26*,.,8,-3,-8
Cn1c(CS/C(N)=N/N=C/c2ccccc2)c(Br)c(=O)n1-c1ccccc1,15,37*,.,-11,1
O=C1CSC(c2cccc([N+](=O)[O-])c2)N1c1c(F)cccc1F (stereo not drawn),7,20*,2,0,3
CN=C1SC(CC(=O)Nc2ccccc2F)C(=O)N1N=Cc1ccc(O)c(OC)c1 (stereo not drawn),.,.,2,.,.
COc1ccc(C(=S)N2CCOCC2)cc1OC(=O)c1cc([N+](=O)[O-])c(C)c([N+](=O)[O-])c1,28*,0,4,-2,3
O=C(Nc1ccc(Cl)cc1)c1ccc2c(c1)S(=O)(=O)c1ccccc1C2=O,-2,-1,28*,2,2
COc1ccccc1C(=O)NNC(=O)c1ccccc1Br,0,2,2,1,-4
O=S(=O)(Cc1ccccc1)Nc1ccc(Br)cn1,10,0,-1,0,4
CCOC(=O)[C@]12CCCC=C1N(Cc1ccco1)C(=O)[C@H](CC(=O)N1CCCCC1)C2,0,.,.,.,3
CCOC(=O)C(=NNc1ccc(C)cc1)S(=O)(=O)c1ccc(Cl)cc1,.,.,7,.,.
CNC(=O)C1(C(F)(F)F)C/C(=C\CCO)CCCO1 (stereo not drawn),8,18*,2,1,1
CCn1c(N)c(C(=O)NCc2cccnc2)sc1=S,26*,7,9,-4,5
CCN1C(=O)C(=c2oc(=C3C=Cc4ccccc4N3CC)c(=O)n2CC)SC1=S,.,.,2,.,.
SMILES,NRP1-CendR mod,CTSL1 counter,UCH37 inh,DAGLB inh,MT1-MMP act inh
COC(=O)c1ccc(NC(=O)c2ccc(OC(C)=O)c(OC)c2)cc1,6,-2,2,-2,4
CC(C)c1onc(C(=O)NCc2ccc(Cl)cc2)c1[N+](=O)[O-],0,3,4,-4,-6
CCOc1ccc(N2CC(C(=O)NN=Cc3sccc3C)CC2=O)cc1 (stereo not drawn),.,.,9,.,.
Cn1nc(-c2ccc(N3CCOCC3)c(NS(=O)(=O)c3ccc(Cl)cc3)c2)c2ccccc2c1=O,26*,1,-5,-1,8
COc1ccc(C(=O)N/C(=C\c2ccc(Cl)cc2)C(=O)NCC2CCCO2)cc1 (stereo not drawn),-4,17*,3,2,-5
O=C(COC(=O)c1ccc([N+](=O)[O-])s1)Nc1ncc(C(F)(F)F)cc1Cl,-117,34*,16,5,-6
CN(CC(=O)Nc1ccc(F)cc1)C(=O)COC(=O)CNC(=O)c1ccc(Cl)cc1Cl,10,21*,0,-1,2
C=CCN1C(=O)/C(=C/c2ccc(OC(C)=O)c(OCC)c2[N+](=O)[O-])SC1=S,-98,.,42*,22,-2
CC(C)(C)S(=O)(=O)N1C[C@H]2CC/C=C\C/C(c3ccccc3)=C\2[C@@H]1CCO,4,.,25*,1,-3
CCOC(=O)C1=C(N)Oc2cc(O)ccc2C1c1cccc(Cl)c1 (stereo not drawn),27*,3,4,-2,-8
COc1ccccc1N1CCN(C2CCCN(C(=O)CN3CCCCC3=O)C2)CC1 (stereo not drawn),20*,-2,5,0,-11
CCCc1c(C(=O)N/N=C/c2ccc(OCc3ccccc3)c(OC)c2)nnn1-c1nonc1N,4,17*,.,-1,-1
Cc1cc(C)c(S(=O)(=O)c2cccc(Cl)c2)c(Cl)n1,33*,4,3,-1,0
CN(C)C(CNC(=O)c1ccc([N+](=O)[O-])cc1Cl)c1ccco1 (stereo not drawn),-4,19*,-3,4,-1
CCc1cccc2c(C(=S)N3CCCC3)c[nH]c12,15,-2,5,1,1
CC(O)[C@H]1CC[C@H]2[C@@H]3CC[C@H]4C[C@@H](O)CC[C@]4(C)[C@H]3C(=O)C[C@]12C (stereo partly drawn),26*,-11,2,0,2
O=C(Nc1ccccc1O)c1cc(S(=O)(=O)N2CCOCC2)c(Cl)cc1Cl,0,-2,6,3,10
O=C(CCl)Nc1cccc(-c2cnc3ccccc3n2)c1,-5,74*,7,4,-11
CCOc1ccccc1C=NNC(=O)CNC(=O)COc1ccccc1,.,.,1,.,.
CC(C)(C)c1ccc(SCCc2cccnc2)cc1,31*,-2,0,-9,0
COc1ccc(C=NNC(=O)c2cc(OC)c(OC)c(OC)c2)cc1CN1CCc2cc(OC)c(OC)cc2C1C (stereo not drawn),.,.,5,.,.
Cc1ccc(C)c(S(=O)(=O)N2CCN(C(=O)CSc3ccccc3F)CC2)c1,24*,-1,4,-2,-3
Cc1ccc(-n2c(=O)c3c4c(sc3n3c(=S)[nH]nc23)CCC4)cc1,7,2,7,.,-3
COc1cc2c3nnc(-c4ccc(F)cc4)c-3cn(Cc3cccc(F)c3)c2cc1OC,138,63*,-5,-4,-150
COc1ccc(-c2oc(NC(=O)CSc3nncn3C)c(C#N)c2-c2ccc(OC)cc2)cc1,2,30*,-10,2,-4
